# Results from ChEMBL document CHEMBL3585289, “Potent and Selective Amidopyrazole Inhibitors of IRAK4 That Are Efficacious in a Rodent Model of Inflammation” (ACS Med Chem Lett, 2015).
# Calls of active or inactive are those of the source. The calls are words filed in the database; no cut-off is given here.
# Legend:
# [1] = biological target: T1, Interleukin-1 receptor-associated kinase 4 (Homo sapiens, UniProt Q9NWZ3); experiment: biochemical
# T1 sequence (Q9NWZ3 whole entry): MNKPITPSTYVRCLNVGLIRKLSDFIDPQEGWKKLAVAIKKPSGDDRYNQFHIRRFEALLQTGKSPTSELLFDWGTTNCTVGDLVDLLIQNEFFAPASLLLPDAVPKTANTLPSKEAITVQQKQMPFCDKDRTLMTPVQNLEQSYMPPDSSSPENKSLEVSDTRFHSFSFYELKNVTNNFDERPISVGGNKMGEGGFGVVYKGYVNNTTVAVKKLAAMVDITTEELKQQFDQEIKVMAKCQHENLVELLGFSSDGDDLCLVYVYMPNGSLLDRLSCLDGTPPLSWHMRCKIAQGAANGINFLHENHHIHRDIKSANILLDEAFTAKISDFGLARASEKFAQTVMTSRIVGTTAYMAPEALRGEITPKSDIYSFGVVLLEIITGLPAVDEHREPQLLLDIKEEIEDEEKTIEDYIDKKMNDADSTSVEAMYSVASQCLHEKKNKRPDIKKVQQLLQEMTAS
# [2] = AUC (0 to 8 hrs) in Sprague-Dawley rat at 10 mg/kg, po administered as cassette dosing; format: ADME, organism-based; design: dose 10 mg/kg, time < 8 hr, route oral; conditions: in vivo
# [3] = Kinetic aqueous solubility of the compound in phosphate buffered saline at pH 7 at 25 degC after 24 hrs by HPLC/DAD method; format: physicochemical; conditions: read-out: Kinetic_solubility
# [4] = biological target: T2, Interleukin-1 receptor-associated kinase 4 (Homo sapiens) (UniProt Q9NWZ3); experiment: Inhibition of recombinant human IRAK4 at 10 uM relative to control
# T2 sequence (whole entry): T1 sequence (Q9NWZ3 whole entry)
# [5] = AUC (0 to 6 hrs) in Sprague-Dawley rat at 10 mg/kg, po administered as cassette dosing; format: ADME, organism-based; design: time < 6 hr, dose 10 mg/kg, route oral; conditions: in vivo
# [6] = test system: Mus musculus; experiment: Antiinflammatory activity in CIA-MAB-50-induced BALB/c mouse arthritis model assessed as decrease in LPS-induced paw size at 100 mg/kg, po qd administered on day 3 to 10 post LPS challenge measured on day 10 relative to vehicle-treated control; format: functional, organism-based
# Outline: (§1)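 BALB/c female mice given arthritogenic monoclonal antibody CIA-MAB-50 (2.5 mg) on day 0, then LPS booster (25 μg i.p.) on day 3. Oral gavage once daily on days 3–10; vehicle group received methylcellulose. Paw size measured on days 0, 3, 6, 8 and 10. Study ended on day 10, and day-10 paw size was compared with vehicle.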
# [7] = test system: Pgp; experiment: Activity at rat Pgp assessed as apparent permeability by cell-based assay; format: ADME; conditions: not told
# [8] = biological target: T2, Interleukin-1 receptor-associated kinase 4 (Homo sapiens); conditions: 1 uM
# [9] = Fraction unbound in rat plasma at 10 uM after 6 hrs by dialysis method; format: ADME, cell-free
# [10] = AUC (0 to 8 hrs) in Sprague-Dawley rat at 2 mg/kg, iv; format: ADME, organism-based; design: dose 2 mg/kg, time < 8 hr, route intravenous; conditions: in vivo
# [11] = test system: Rattus norvegicus; experiment: Antiinflammatory activity in Lewis rat peritonitis model assessed as reduction of TLR2 agonist PAM2CSK4-induced IL-6 production in plasma at 100 mg/kg, po administered 1 hr prior to PAM2CSK4 challenge measured after 3 hrs relative to vehicle-treated control; format: functional; design: scale not given: the % may be the effect or the level left
# Outline: (§2)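 Female Lewis rats (n = 9) dosed by oral gavage at 100 mg/kg. One hour later, TLR2 agonist PAM2CSK4 injected intraperitoneally. Plasma collected 3 h after injection for cytokine levels and drug exposure. Cytokines expressed relative to a vehicle-only group.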
# [12] = AUC (0 to 24 hrs) in mouse at 5 mg/kg, po; format: ADME, organism-based; design: dose 5 mg/kg, time < 24 hr, route oral; conditions: in vivo
# [13] = test system: Rattus norvegicus; experiment: Antiinflammatory activity in Lewis rat peritonitis model assessed as reduction of TLR2 agonist PAM2CSK4-induced TNF-alpha production in plasma at 100 mg/kg, po administered 1 hr prior to PAM2CSK4 challenge measured after 3 hrs relative to vehicle-treated control; format: functional; design: scale not given: the % may be the effect or the level left
# Outline: as §2
# [14] = biological target: T1, Interleukin-1 receptor-associated kinase 4; experiment: Inhibition of IRAK4 in human THP1-XBlue cells assessed as suppression of TLR4 agonist LPS-induced activation of NF-kappaB preincubated for 1 hr followed by LPS challenge measured after 5 hrs by secreted embryonic alkaline phosphatase reporter gene assay; format: cell-based, THP-1
# [15] = Oral bioavailability in Sprague-Dawley rat at 10 mg/kg administered as cassette dosing; format: ADME, organism-based; conditions: in vivo
# [16] = test system: Rattus norvegicus; experiment: Antiinflammatory activity in Lewis rat peritonitis model assessed as reduction of TLR2 agonist PAM2CSK4-induced IL-1beta production in plasma at 100 mg/kg, po administered 1 hr prior to PAM2CSK4 challenge measured after 3 hrs relative to vehicle-treated control; format: functional; design: scale not given: the % may be the effect or the level left
# Outline: as §2
# [17] = test system: Rattus norvegicus; experiment: Antiinflammatory activity in Lewis rat peritonitis model assessed as reduction of TLR2 agonist PAM2CSK4-induced IFN-gamma production in plasma at 100 mg/kg, po administered 1 hr prior to PAM2CSK4 challenge measured after 3 hrs relative to vehicle-treated control; format: functional; design: scale not given: the % may be the effect or the level left
# Outline: as §2
# [18] = test system: Rattus norvegicus; experiment: Antiinflammatory activity in Lewis rat peritonitis model assessed as reduction of TLR2 agonist PAM2CSK4-induced IL-8 production in plasma at 100 mg/kg, po administered 1 hr prior to PAM2CSK4 challenge measured after 3 hrs relative to vehicle-treated control; format: functional; design: scale not given: the % may be the effect or the level left
# Outline: as §2
# [19] = Drug metabolism in rat hepatocytes assessed as monooxidized metabolite formation; format: ADME, cell-based, Hepatocyte
# [20] = biological target: Misshapen-like kinase 1 (Homo sapiens) (UniProt Q8N4C8); experiment: Inhibition of recombinant human MINK1 at 10 uM relative to control
# [21] = test system: Mus musculus; experiment: Antiinflammatory activity in CIA-MAB-50-induced BALB/c mouse arthritis model assessed as decrease in LPS-induced paw size at 2 mg/kg, po qd administered on day 3 to 10 post LPS challenge measured on day 10 relative to vehicle-treated control; format: functional, organism-based
# Outline: as §1
# [22] = Plasma concentration in PAM2CSK4 challenged Lewis rat peritonitis model at 100 mg/kg, po administered 1 hr prior to PAM2CSK4 challenge measured after 3 hrs; format: ADME, organism-based
# Outline: as §2
# [23] = test system: Pgp; experiment: Apparent permeability across pig LLC-PK1 cells expressing human or mouse Pgp; format: ADME, cell-based, Sus scrofa
# [24] = biological target: BDNF/NT-3 growth factors receptor (Homo sapiens) (UniProt Q16620); experiment: Inhibition of recombinant human TRKB at 10 uM relative to control
# BDNF/NT-3 growth factors receptor (Homo sapiens), sequence (Q16620 32-822 limits assumed): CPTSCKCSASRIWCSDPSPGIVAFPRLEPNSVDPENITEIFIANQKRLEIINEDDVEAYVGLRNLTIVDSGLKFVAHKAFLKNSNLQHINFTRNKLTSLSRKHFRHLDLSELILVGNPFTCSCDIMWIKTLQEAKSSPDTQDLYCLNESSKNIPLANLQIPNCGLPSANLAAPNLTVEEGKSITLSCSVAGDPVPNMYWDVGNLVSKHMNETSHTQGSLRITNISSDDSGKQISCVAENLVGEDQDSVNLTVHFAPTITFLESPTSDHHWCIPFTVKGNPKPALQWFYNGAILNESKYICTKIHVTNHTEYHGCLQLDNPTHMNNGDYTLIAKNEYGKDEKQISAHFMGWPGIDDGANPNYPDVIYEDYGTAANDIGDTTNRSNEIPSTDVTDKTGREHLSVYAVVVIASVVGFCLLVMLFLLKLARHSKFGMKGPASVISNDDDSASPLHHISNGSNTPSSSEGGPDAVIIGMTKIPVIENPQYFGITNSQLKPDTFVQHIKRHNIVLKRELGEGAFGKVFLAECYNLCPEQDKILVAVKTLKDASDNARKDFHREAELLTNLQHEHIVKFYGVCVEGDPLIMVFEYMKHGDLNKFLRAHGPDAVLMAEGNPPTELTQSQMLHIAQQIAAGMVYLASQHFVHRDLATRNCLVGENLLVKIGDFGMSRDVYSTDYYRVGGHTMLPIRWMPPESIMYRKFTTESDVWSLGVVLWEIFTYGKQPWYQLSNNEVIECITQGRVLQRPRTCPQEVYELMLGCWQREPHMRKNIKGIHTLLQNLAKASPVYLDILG
# Misshapen-like kinase 1 (Homo sapiens), sequence (Q8N4C8 whole entry, looked up): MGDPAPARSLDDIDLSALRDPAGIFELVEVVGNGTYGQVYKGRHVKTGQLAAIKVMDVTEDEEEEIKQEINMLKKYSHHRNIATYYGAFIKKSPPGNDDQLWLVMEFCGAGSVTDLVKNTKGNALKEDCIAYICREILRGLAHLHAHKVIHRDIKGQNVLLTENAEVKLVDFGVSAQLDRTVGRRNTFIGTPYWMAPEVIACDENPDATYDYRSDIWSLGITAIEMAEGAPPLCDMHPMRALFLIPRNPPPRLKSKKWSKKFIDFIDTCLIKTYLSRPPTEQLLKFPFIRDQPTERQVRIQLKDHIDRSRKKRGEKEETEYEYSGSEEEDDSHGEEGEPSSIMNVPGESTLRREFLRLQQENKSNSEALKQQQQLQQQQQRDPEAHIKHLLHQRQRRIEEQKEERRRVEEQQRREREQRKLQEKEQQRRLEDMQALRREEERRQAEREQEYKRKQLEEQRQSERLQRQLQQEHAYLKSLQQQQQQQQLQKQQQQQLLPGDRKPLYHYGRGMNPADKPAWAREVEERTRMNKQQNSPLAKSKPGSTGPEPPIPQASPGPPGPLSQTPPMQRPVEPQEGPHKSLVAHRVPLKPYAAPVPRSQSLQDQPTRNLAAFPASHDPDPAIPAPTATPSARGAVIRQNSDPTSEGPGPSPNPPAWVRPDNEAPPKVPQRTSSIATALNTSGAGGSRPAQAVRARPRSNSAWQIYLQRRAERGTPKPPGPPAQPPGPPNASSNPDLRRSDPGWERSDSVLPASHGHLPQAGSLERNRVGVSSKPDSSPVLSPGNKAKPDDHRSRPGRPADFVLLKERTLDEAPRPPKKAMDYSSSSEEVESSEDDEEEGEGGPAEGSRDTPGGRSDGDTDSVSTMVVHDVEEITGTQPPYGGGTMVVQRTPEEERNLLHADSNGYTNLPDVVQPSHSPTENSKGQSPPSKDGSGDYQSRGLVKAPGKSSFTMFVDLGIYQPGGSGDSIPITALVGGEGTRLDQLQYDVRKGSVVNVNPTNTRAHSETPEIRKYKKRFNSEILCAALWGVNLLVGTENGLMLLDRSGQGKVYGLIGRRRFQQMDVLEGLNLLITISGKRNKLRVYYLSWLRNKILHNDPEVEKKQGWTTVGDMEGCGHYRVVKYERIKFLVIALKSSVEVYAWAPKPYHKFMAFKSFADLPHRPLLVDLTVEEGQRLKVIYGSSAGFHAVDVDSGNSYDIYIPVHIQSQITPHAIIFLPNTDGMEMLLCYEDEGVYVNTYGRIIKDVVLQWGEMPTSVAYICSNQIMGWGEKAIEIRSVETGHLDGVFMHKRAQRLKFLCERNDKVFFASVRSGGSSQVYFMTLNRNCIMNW
Structure (SMILES),IC50 [1],solubility kinetic at 24 h [3],AUC(0-t) at 6 h [5],other results
CS(=O)(=O)N1CCC(c2cc(NC(=O)c3cnn4cccnc34)n(-c3ccc(C4CC4)cn3)n2)CC1,20 nM,,,AUC(0-t) at 8 h [2]: 1.9 µM·h
Cc1ccc(-n2nc(-c3ccncc3)cc2NC(=O)c2cnn3cccnc23)cc1,61 nM,< 2 µM,,
Cc1ccc(-n2nc(C3CCN(C)CC3)cc2NC(=O)c2cnn3cccnc23)cc1,150 nM,165 µM,,
COc1ccc(-c2cc(NC(=O)c3cnn4cccnc34)n(-c3ccc(C)cc3)n2)cc1OC,44 nM,< 2 µM,,Drug metabolism [19]: metabolite_detected
Cc1ccc(-n2nc(N3CCN(S(C)(=O)=O)CC3)cc2NC(=O)c2cnn3cccnc23)nc1,2 nM,,,AUC(0-t) at 8 h [2]: 8.9 µM·h
Cc1ccc(-n2nc(-c3ccccc3)cc2NC(=O)c2cnn3cccnc23)cc1,690 nM,< 3 µM,,
C[C@@H]1C[C@H]2[C@@H]3CCC4=CC(=O)C=C[C@]4(C)[C@@]3(F)[C@@H](O)C[C@]2(C)[C@@]1(O)C(=O)CO,,,,Activity [21]: Active
Cc1ccc(-n2nc(C3CCN(S(C)(=O)=O)CC3)cc2NC(=O)c2cnn3cccnc23)cc1,67 nM,< 2 µM,19.3 µM·h,inhibition [4]: > 80%; Activity [11]: inactive; concentration at 3 h [22]: 2660 nM; Activity [13]: 21%; Papp [23]: 31 ×10⁻⁶ cm/s; IC50 [14]: 2400 nM; Activity [16]: 28%; Activity [17]: inactive; inhibition [24]: > 80%
COc1cc(-c2cc(NC(=O)c3cnn4cccnc34)n(-c3ccc(C)cc3)n2)ccn1,390 nM,< 2 µM,1.39 µM·h,
Cc1ccc(-n2nc(C3CCN(C(C)C)CC3)cc2NC(=O)c2cnn3cccnc23)cc1,47 nM,170 µM,0.28 µM·h,
Cc1ccc(-n2nc(C3CCCCC3)cc2NC(=O)c2cnn3cccnc23)cc1,2400 nM,< 2 µM,,
Cc1ccc(-n2nc(C3CCN(C(C)C)CC3)cc2NC(=O)c2cnn3cccnc23)nc1,7 nM,,,
CC(C)N1CCC(c2cc(NC(=O)c3cnn4cccnc34)n(-c3ccc(C4CC4)cc3F)n2)CC1,13 nM,,,AUC(0-t) at 8 h [2]: 1.11 µM·h
Cc1ccc(-n2nc(C3CC3)cc2NC(=O)c2cnn3cccnc23)cc1,370 nM,99 µM,2.37 µM·h,
Cc1ccc(-n2nc(C3CCNCC3)cc2NC(=O)c2cnn3cccnc23)cc1,80 nM,172 µM,,

# More lines, main results first:
IC50 [1],solubility kinetic at 24 h [3],AUC(0-t) at 6 h [5],Structure (SMILES),other results
85 nM,,,CS(=O)(=O)N1CCC(c2cc(NC(=O)c3cnn4cccnc34)n(-c3ccc(C4CC4)cc3F)n2)CC1,
27 nM,,,Cc1ccc(-n2nc(C3CCN(S(C)(=O)=O)CC3)cc2NC(=O)c2cnn3cccnc23)nc1,inhibition [4]: > 80%; AUC(0-t) at 8 h [2]: 0.045 µM·h
310 nM,3 µM,,COc1ccc(-c2cc(NC(=O)c3cnn4cccnc34)n(-c3ccc(C)cc3)n2)cn1,
180 nM,163 µM,0.71 µM·h,CC(=O)N1CCC(c2cc(NC(=O)c3cnn4cccnc34)n(-c3ccc(C)cc3)n2)CC1,
71 nM,,0.43 µM·h,COc1ccc(-n2nc(C3CCN(S(C)(=O)=O)CC3)cc2NC(=O)c2cnn3cccnc23)cc1,
5 nM,,,Cc1ccc(-n2nc(N3CCN(C)CC3)cc2NC(=O)c2cnn3cccnc23)nc1,"Activity [6]: Active; Papp [7]: 32 ×10⁻⁶ cm/s; inhibition [8]: > 80%; fraction unbound at 6 h, 10 µM [9]: 0.21; AUC(0-t) at 8 h [10]: 1.29 µM·h; Activity [11]: 85%; AUC(0-t) at 24 h [12]: 2.3 µM·h; Activity [13]: 32%; AUC(0-t) at 8 h [2]: 1.7 µM·h; IC50 [14]: 83 nM; bioavailability [15]: 28%; Activity [16]: 28%; Activity [17]: 30%; Activity [18]: 34%"
40 nM,,11.8 µM·h,Cc1ccc(-n2nc(C3CCN(S(C)(=O)=O)CC3)cc2NC(=O)c2cnn3cccnc23)c(F)c1,
180 nM,,,Cc1cnc(-n2nc(C3CCN(S(C)(=O)=O)CC3)cc2NC(=O)c2cnn3cccnc23)nc1,
59 nM,,5.26 µM·h,CS(=O)(=O)N1CCC(c2cc(NC(=O)c3cnn4cccnc34)n(-c3ccc(C4CC4)cc3)n2)CC1,
170 nM,< 2 µM,,COc1ccc(-c2cc(NC(=O)c3cnn4cccnc34)n(-c3ccc(C)cc3)n2)cc1,inhibition [4]: > 80%; inhibition [20]: > 80%
99 nM,< 2 µM,0.44 µM·h,Cc1ccc(-n2nc(-c3cccnc3)cc2NC(=O)c2cnn3cccnc23)cc1,
410 nM,24 µM,0.45 µM·h,Cc1ccc(-n2nc(C3CCOCC3)cc2NC(=O)c2cnn3cccnc23)cc1,
280 nM,,,CS(=O)(=O)N1CCC(c2cc(NC(=O)c3cnn4cccnc34)n(-c3ccccc3)n2)CC1,
2100 nM,,,Cc1cccc(-n2nc(C3CCN(S(C)(=O)=O)CC3)cc2NC(=O)c2cnn3cccnc23)c1,
220 nM,,,Cc1ccc(-n2nc(C3CCN(C(N)=O)CC3)cc2NC(=O)c2cnn3cccnc23)cc1,
